In ChEMBL document CHEMBL1806446, “Synthesis and evaluation of hermitamides A and B as human voltage-gated sodium channel blockers” (Bioorg Med Chem, 2011) one finds inhibition and Activity data, which are given here for ten molecules.

Where only a bound is given, the exact number is not on record here.

Test [1] deals with Sodium channel protein type 2 subunit alpha (Homo sapiens) (UniProt Q99250). The experiment in a line: Inhibition of human voltage-gated sodium channel 1.2 expressed in HEK293 cells at 1 uM by […]. The class given is cell-based. The method, boiled down:
(§1)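 HEK293 cells stably expressing hNav1.2, grown in DMEM/F12 with 10% FBS and G418 at 37 °C. Whole-cell patch clamp at 20–22 °C with ≥75% series resistance compensation. Currents evoked by a 25 ms step from –60 to +10 mV every 15 s. Compound was diluted from DMSO stock into perfusion, ≤0.1% DMSO final, applied after a 3 min control until steady state. Reported as percent block, mean ± SEM.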

For another test, the species on record is Rattus norvegicus. The experiment in a line: Displacement of [3H]batrachotoxin from neurotoxin site 2 of voltage-gated sodium channel in rat forebrain tissue at 10 uM after 60 mins. The method, boiled down:
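Rat forebrain membranes (10 mg tissue/well) incubated with [3H]-BTX (30–60 Ci/mmol) in 50 mM HEPES pH 7.4 with 130 mM choline chloride, 37 °C, 60 min; test at 10 μM. Stopped by rapid vacuum filtration onto glass fiber filters; bound radioactivity counted against control and expressed as percent displacement. Aconitine (1 μM) positive control.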

Test [2] addresses Sodium channel protein type 2 subunit alpha (Homo sapiens) (UniProt Q99250). The experiment in a line: Inhibition of human voltage-gated sodium channel 1.2 expressed in HEK293 cells at 100 nM by […]. In kind it is cell-based. In short, it runs like this: as §1
Test [3] has the same target. The experiment in a line: Inhibition of human voltage-gated sodium channel 1.2 expressed in human HEK293 cells at 10 uM by […]. The class given is cell-based. The method, boiled down: as §1

Sodium channel protein type 2 subunit alpha (Homo sapiens), sequence (Q99250 whole entry, looked up, the tested form may be a part): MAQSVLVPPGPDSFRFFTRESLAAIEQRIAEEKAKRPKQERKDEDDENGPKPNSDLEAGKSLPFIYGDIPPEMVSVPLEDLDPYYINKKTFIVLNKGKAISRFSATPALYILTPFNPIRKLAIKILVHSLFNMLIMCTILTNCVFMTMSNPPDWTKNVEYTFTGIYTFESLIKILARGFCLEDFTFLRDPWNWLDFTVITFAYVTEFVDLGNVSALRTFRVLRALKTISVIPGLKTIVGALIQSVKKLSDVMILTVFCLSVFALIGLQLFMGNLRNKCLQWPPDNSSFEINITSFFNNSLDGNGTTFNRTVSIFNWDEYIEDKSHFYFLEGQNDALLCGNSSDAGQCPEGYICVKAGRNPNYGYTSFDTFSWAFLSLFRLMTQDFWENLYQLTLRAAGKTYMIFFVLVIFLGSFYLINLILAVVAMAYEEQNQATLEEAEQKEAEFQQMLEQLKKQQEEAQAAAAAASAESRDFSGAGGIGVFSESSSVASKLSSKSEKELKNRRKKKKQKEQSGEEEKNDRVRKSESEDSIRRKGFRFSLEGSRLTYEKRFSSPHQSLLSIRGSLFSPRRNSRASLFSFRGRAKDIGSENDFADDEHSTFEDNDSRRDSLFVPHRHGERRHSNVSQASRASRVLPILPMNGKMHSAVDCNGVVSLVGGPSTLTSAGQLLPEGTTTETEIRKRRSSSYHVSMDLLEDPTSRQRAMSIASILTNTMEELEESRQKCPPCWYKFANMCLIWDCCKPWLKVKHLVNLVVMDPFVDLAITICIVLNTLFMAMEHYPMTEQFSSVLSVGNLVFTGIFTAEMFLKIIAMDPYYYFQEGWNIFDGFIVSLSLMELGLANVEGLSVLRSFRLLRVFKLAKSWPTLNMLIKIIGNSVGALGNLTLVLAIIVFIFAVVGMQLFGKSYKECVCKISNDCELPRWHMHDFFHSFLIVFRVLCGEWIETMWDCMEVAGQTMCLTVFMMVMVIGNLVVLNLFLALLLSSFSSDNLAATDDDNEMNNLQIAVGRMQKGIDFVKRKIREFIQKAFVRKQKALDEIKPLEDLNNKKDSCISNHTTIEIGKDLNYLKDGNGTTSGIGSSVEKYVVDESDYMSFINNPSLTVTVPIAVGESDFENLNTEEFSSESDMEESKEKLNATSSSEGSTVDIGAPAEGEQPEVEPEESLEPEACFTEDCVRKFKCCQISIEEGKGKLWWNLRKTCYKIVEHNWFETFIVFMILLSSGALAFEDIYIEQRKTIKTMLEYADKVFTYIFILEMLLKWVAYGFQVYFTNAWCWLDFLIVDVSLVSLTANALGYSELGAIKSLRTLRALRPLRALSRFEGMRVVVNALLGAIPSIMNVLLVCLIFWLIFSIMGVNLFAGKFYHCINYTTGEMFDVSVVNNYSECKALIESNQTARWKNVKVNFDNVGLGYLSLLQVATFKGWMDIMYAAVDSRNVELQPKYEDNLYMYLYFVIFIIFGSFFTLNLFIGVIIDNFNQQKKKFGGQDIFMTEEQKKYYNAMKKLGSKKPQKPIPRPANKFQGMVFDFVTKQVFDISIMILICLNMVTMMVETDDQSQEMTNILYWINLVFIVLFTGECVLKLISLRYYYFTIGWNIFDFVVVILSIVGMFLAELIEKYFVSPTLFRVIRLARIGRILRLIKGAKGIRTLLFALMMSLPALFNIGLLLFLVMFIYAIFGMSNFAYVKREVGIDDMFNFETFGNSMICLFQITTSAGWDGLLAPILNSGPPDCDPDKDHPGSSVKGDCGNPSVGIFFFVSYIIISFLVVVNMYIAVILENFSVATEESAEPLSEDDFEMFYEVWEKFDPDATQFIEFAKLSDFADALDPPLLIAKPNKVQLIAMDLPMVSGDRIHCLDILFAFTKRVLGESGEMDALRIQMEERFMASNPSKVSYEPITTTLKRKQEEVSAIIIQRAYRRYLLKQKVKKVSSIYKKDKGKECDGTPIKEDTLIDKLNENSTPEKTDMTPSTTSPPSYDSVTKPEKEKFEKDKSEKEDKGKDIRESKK

As for `CCCCCCC[C@H](C/C=C/CCC(=O)NCCc1ccccc1)OC`, the values for the inhibition in test [1] and in test [2] were 58.7% and < 10%, respectively. Also, the Activity in the test filed under Rattus norvegicus was 13.8%.
Turning to `CCCCCCC[C@@H](C/C=C/CCC(=O)O)OC`, the Activity in the test filed under Rattus norvegicus was determined as 7.77%.
Turning to `CCCCCCCC(C/C=C/CCC(=O)NCCc1c[nH]c2ccccc12)OC` (racemic), the inhibition was 88.4% in test [1], 100% in test [3] and 24.3% in test [2]. The molecule also displayed an Activity in the test listed under Rattus norvegicus of 36%.
For the molecule `CCCCCCC[C@H](C/C=C/CCC(=O)NCCc1c[nH]c2ccccc12)OC`, the figures for the inhibition in test [1] and in test [2] were 80.7% and 28.8%, respectively. The same molecule yielded an Activity in the test filed under Rattus norvegicus of 20.3%.
For `CCCCCCCC(C/C=C/CCC(=O)NCCc1ccccc1)OC` (racemic), the results for the inhibition in test [1], in test [3] and in test [2] were 49.7%, 90.2% and < 10%, respectively. The same molecule came in with an Activity in the test filed under Rattus norvegicus of 15.7%.
`O=C1NC(=O)C(c2ccccc2)(c2ccccc2)N1`: the inhibition is < 10% in test [1] and 10% in test [3]. The Activity in the test filed under Rattus norvegicus was determined as 19.8%.
`CCCCCCC[C@@H](C/C=C/CCC(=O)NCCc1c[nH]c2ccccc12)OC`: the inhibition in test [1] came to 87.8%; in test [3], 100%; in test [2], 17.2%. This molecule also yielded an Activity in the test listed under Rattus norvegicus of 29%.
The like results for `CCCCCCC[C@@H](C/C=C/CCC(=O)NCCc1ccccc1)OC` were, in that order, 74.4%, 94.4%, 15.5% and 15.9%.
In turn, `CCCCCCC[C@H](C/C=C/CCC(=O)O)OC` showed an Activity in the test filed under Rattus norvegicus of 11.9%.
As for `CCCCCCCC(C/C=C/CCC(=O)O)OC` (racemic), in the test filed under Rattus norvegicus, the Activity is 7.35%.
